This note sets out measurements from ChEMBL document CHEMBL3098054, “The synthesis of novel taxoids for oral administration” (Bioorg Med Chem, 2014).

Data set [1] has as its system MCF7. Kind of data set: Cytotoxicity against human MCF7 cells at 1 uM after 72 hrs by MTT assay. The data set is classed as functional. The conditions noted are these: MCF7, 72 h, read-out: GI. Summed up: (§1)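 Cells plated at 2000–5000/well, attached overnight at 37 °C. DMSO stocks (100 mM) serially diluted in medium to a final 1 µM, tested in duplicate wells. Exposure 72 h at 37 °C, 5% CO₂. MTT (5 mg/mL, 10 µL) added for 4 h. Lysis in 10% SDS / 5% isopropanol / 0.012 N HCl, then OD read at 580–680 nm.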
For orientation: Tetrazolium dyes change colour on reduction, which living cells bring about.

Data set [2] concerns HL-60. Description: Cytotoxicity against human HL60 cells at 1 uM after 72 hrs by MTT assay. The class given is functional. The note with it: HL-60, 72 h, read-out: GI. In short, it runs like this:
as §1

The test system of data set [3] is HeLa. Description: Cytotoxicity against human HeLa cells at 1 uM after 72 hrs by MTT assay. The data set is classed as functional. The conditions noted are these: read-out: GI. In short, it runs like this:
as §1

Data set [4] concerns A-375. Kind of data set: Cytotoxicity against human A375 cells at 1 uM after 72 hrs by MTT assay. The class given is functional. The note with it: A-375, 72 h, read-out: GI. In short, it runs like this: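 Cells plated at 2000–5000/well, attached overnight at 37 °C. DMSO stocks (100 mM) serially diluted in medium to a final 1 µM, tested in duplicate wells. MTT (5 mg/mL, 10 µL) added for 4 h. Lysis in 10% SDS / 5% isopropanol / 0.012 N HCl, then OD read at 580–680 nm.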

Data set [5] relates to DU-145. Description: Cytotoxicity against human DU145 cells at 1 uM after 72 hrs by MTT assay. The class given is functional. The conditions noted are these: DU-145, 72 h, read-out: GI. Summed up:
as §1

The subject of data set [6] is A2780. Kind of data set: Cytotoxicity against human A2780 cells at 1 uM after 72 hrs by MTT assay. The data set is classed as functional. The note with it: A2780, 72 h, read-out: GI. In short, it runs like this: as §1
The test system of data set [7] is HT-29. Kind of data set: Cytotoxicity against human HT-29 cells at 1 uM after 72 hrs by MTT assay. The conditions noted are these: HT-29, 72 h, read-out: GI. The class given is functional. Summed up:
as §1

Data set [8] concerns NCI-H460. Kind of data set: Cytotoxicity against human NCI-H460 cells at 1 uM after 72 hrs by MTT assay. The data set is classed as functional. The conditions noted are these: NCI-H460, 72 h, read-out: GI. In short, it runs like this: as §1
Data set [9] in a line: Apparent permeability from apical to basolateral side in human Caco2 cells at 10 uM after 90 mins by LC-MS/MS analysis. The class given is ADME, cell-based, Caco-2. The conditions noted are these: Caco-2. A general note: Passage across Caco-2 layers is used to estimate intestinal permeability.
The test system of data set [10] is MCF7. Description: Cytotoxicity against human MCF7 cells after 72 hrs by MTT assay. The data set is classed as functional, cell-based. The note with it: MCF7, 72 h. In short, it runs like this: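 MCF-7 cells exposed to compound for 72 h and read by MTT. At least six replicate wells per assay, run on three separate occasions. IC₅₀ given as mean with standard deviation.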

As usually defined, the Papp A→B is the apparent permeability from the apical to the basolateral side of a cell layer. Broadly, the IC50 is the midpoint of a concentration-inhibition curve.

Turning to `CO[C@H]1C(=O)[C@]2(C)[C@@H](OC)C[C@H]3OC[C@@]3(OC(C)=O)[C@H]2[C@H](OC(=O)c2ccccc2)[C@]2(O)C[C@H](OC(=O)[C@H](O)[C@@H](NC(=O)c3ccccc3)c3ccccc3)C(C)=C1C2(C)C`, the inhibition of growth at 1 µM in data set [1] came to 92.1%; in [2] it was 97.2%; in data set [3], 102%; in [4], 89.7%; in [5], 86.4%; in data set [6], 95.2%. The inhibition of growth at 1 µM came out at 87.5% in data set [7] and 85% in data set [8].
On to `CO[C@H]1C(=O)[C@]2(C)CC[C@H]3OC[C@@]3(OC(C)=O)[C@H]2[C@H](OC(=O)c2ccccc2)[C@]2(O)C[C@H](OC(=O)[C@H](O)[C@@H](NC(=O)OC(C)(C)C)c3ccccc3)C(C)=C1C2(C)C`, for which the inhibition of growth at 1 µM in [3] came to 101%. In data set [9], the Papp A→B at 1.5 h, 10 µM was 3.64 ×10⁻⁶ cm/s. Also, in data set [10], inhibition was half-maximal at 3.33 nM (IC50).
With `CO[C@H]1C[C@H]2OC[C@@]2(OC(C)=O)[C@H]2[C@H](OC(=O)c3ccccc3)[C@]3(O)C[C@H](OC(=O)[C@H](O)[C@@H](NC(=O)c4ccccc4)c4ccccc4)C(C)=C([C@@H](OC(=O)N(C)C)C(=O)[C@]12C)C3(C)C`, the inhibition of growth at 1 µM in data set [1] was 85.7%; in data set [2] it was 97.5%; in [3] it was 102%; in data set [4] it was 87.7%; in [5] it was 87.1%; in [6] it was 96.3%. Moreover, the figures for the inhibition of growth at 1 µM in data set [7] and in [8] were 87.9% and 86.5%, respectively. Further, the Papp A→B at 1.5 h, 10 µM in [9] came to 2.94 ×10⁻⁶ cm/s.
Regarding `CO[C@H]1C[C@H]2OC[C@@]2(OC(C)=O)[C@H]2[C@H](OC(=O)c3ccccc3)[C@]3(O)C[C@H](OC(=O)[C@H](O)[C@@H](NC(=O)OC(C)(C)C)c4ccccn4)C(C)=C([C@@H](OC(=O)N(C)C)C(=O)[C@]12C)C3(C)C`, in data set [3], the inhibition of growth at 1 µM is 100%. Besides, the Papp A→B at 1.5 h, 10 µM in data set [9] came out at 3.02 ×10⁻⁶ cm/s.
Turning to `COC(=O)O[C@H]1C(=O)[C@]2(C)[C@@H](OC)C[C@H]3OC[C@@]3(OC(C)=O)[C@H]2[C@H](OC(=O)c2ccccc2)[C@]2(O)C[C@H](OC(=O)[C@H](O)[C@@H](NC(=O)c3ccccc3)c3ccccc3)C(C)=C1C2(C)C`, the inhibition of growth at 1 µM was 95.5% in [1]; 96.8% in data set [2]; 101% in [3]; 94.2% in data set [4]; 86.2% in data set [5]; 95.8% in data set [6]. Besides, the inhibition of growth at 1 µM in [7] worked out at 88.8%; in data set [8], 86.4%. For the same molecule, in data set [9], the Papp A→B at 1.5 h, 10 µM was 4.38 ×10⁻⁶ cm/s.
In the case of `CO[C@H]1C(=O)[C@]2(C)[C@@H](OC(=O)N(C)C)C[C@H]3OC[C@@]3(OC(C)=O)[C@H]2[C@H](OC(=O)c2ccccc2)[C@]2(O)C[C@H](OC(=O)[C@H](O)[C@@H](NC(=O)OC(C)(C)C)c3ccccn3)C(C)=C1C2(C)C`, the inhibition of growth at 1 µM in data set [3] was found to be 103%. In addition, the Papp A→B at 1.5 h, 10 µM in data set [9] turned out to be 4.41 ×10⁻⁶ cm/s. In addition, the IC50 in [10] is 46.6 nM.
`COC(=O)O[C@H]1C[C@H]2OC[C@@]2(OC(C)=O)[C@H]2[C@H](OC(=O)c3ccccc3)[C@]3(O)C[C@H](OC(=O)[C@H](O)[C@@H](NC(=O)c4ccccc4)c4ccccc4)C(C)=C([C@@H](OC)C(=O)[C@]12C)C3(C)C`: the inhibition of growth at 1 µM in [1] was found to be 107%; in [2], 97.8%; in data set [3], 102%; in data set [4] it was 94%; in data set [5], 88.3%; in data set [6], 96.9%. Besides, the inhibition of growth at 1 µM in data set [7] was 89.7%; in data set [8] it was 90.3%. For the same molecule, the Papp A→B at 1.5 h, 10 µM in data set [9] was 3.32 ×10⁻⁶ cm/s.
`COC(=O)O[C@H]1C[C@H]2OC[C@@]2(OC(C)=O)[C@H]2[C@H](OC(=O)c3ccccc3)[C@]3(O)C[C@H](OC(=O)[C@H](O)[C@@H](NC(=O)OC(C)(C)C)c4ccccn4)C(C)=C([C@@H](OC)C(=O)[C@]12C)C3(C)C`: the inhibition of growth at 1 µM in [3] stood at 102%. Moreover, in data set [9], the Papp A→B at 1.5 h, 10 µM amounted to 4.53 ×10⁻⁶ cm/s.
For the molecule `CO[C@H]1C(=O)[C@]2(C)[C@@H](OC)C[C@H]3OC[C@@]3(OC(C)=O)[C@H]2[C@H](OC(=O)c2ccccc2)[C@]23OC(=O)O[C@H]2[C@H](OC(=O)[C@H](O)[C@@H](NC(=O)OC(C)(C)C)c2ccccn2)C(C)=C1C3(C)C`, the Papp A→B at 1.5 h, 10 µM in [9] was 3.66 ×10⁻⁶ cm/s. This molecule yielded an IC50 in [10] of 3.4 nM.
On to `CO[C@H]1C(=O)[C@]2(C)[C@@H](OC)C[C@H]3OC[C@@]3(OC(C)=O)[C@H]2[C@H](OC(=O)c2ccccc2)[C@]23OC(=O)O[C@H]2[C@H](OC(=O)[C@H](O)[C@H](CC(C)C)NC(=O)OC(C)(C)C)C(C)=C1C3(C)C`, for which the Papp A→B at 1.5 h, 10 µM in data set [9] came to 2.57 ×10⁻⁶ cm/s. This molecule also showed an IC50 in [10] of 4.04 nM.
`CO[C@H]1C[C@H]2OC[C@@]2(OC(C)=O)[C@H]2[C@H](OC(=O)c3ccccc3)[C@]34OC(=O)O[C@H]3[C@H](OC(=O)[C@H](O)[C@@H](NC(=O)OC(C)(C)C)c3ccccn3)C(C)=C([C@@H](OC(=O)N(C)C)C(=O)[C@]12C)C4(C)C`: the Papp A→B at 1.5 h, 10 µM in [9] stood at 4.68 ×10⁻⁶ cm/s. The molecule also gave an IC50 in data set [10] of 14.3 nM.
Take `CO[C@H]1C[C@H]2OC[C@@]2(OC(C)=O)[C@H]2[C@H](OC(=O)c3ccccc3)[C@]34OC(=O)O[C@H]3[C@H](OC(=O)[C@H](O)[C@H](CC(C)C)NC(=O)OC(C)(C)C)C(C)=C([C@@H](OC(=O)N(C)C)C(=O)[C@]12C)C4(C)C`: the Papp A→B at 1.5 h, 10 µM in data set [9] was found to be 1.07 ×10⁻⁶ cm/s. The molecule also yielded an IC50 in data set [10] of 6.44 nM.
Regarding `COC(=O)O[C@H]1C(=O)[C@]2(C)[C@@H](OC)C[C@H]3OC[C@@]3(OC(C)=O)[C@H]2[C@H](OC(=O)c2ccccc2)[C@]23OC(=O)O[C@H]2[C@H](OC(=O)[C@H](O)[C@@H](NC(=O)OC(C)(C)C)c2ccccc2)C(C)=C1C3(C)C`, in data set [9], the Papp A→B at 1.5 h, 10 µM is less than 1.43 ×10⁻⁶ cm/s. In data set [10], this molecule came in with an IC50 of 3.24 nM.
On to `CO[C@H]1C(=O)[C@]2(C)[C@@H](OC(=O)N(C)C)C[C@H]3OC[C@@]3(OC(C)=O)[C@H]2[C@H](OC(=O)c2ccccc2)[C@]23OC(=O)O[C@H]2[C@H](OC(=O)[C@H](O)[C@@H](NC(=O)OC(C)(C)C)c2ccccn2)C(C)=C1C3(C)C`, for which, in data set [9], the Papp A→B at 1.5 h, 10 µM stood at 2.46 ×10⁻⁶ cm/s. In [10], the IC50 was 18.2 nM.
Consider `COC(=O)O[C@H]1C[C@H]2OC[C@@]2(OC(C)=O)[C@H]2[C@H](OC(=O)c3ccccc3)[C@]34OC(=O)O[C@H]3[C@H](OC(=O)[C@H](O)[C@@H](NC(=O)OC(C)(C)C)c3ccccc3)C(C)=C([C@@H](OC)C(=O)[C@]12C)C4(C)C`, for which the Papp A→B at 1.5 h, 10 µM in data set [9] is 3.93 ×10⁻⁶ cm/s. The IC50 in data set [10] was found to be 3.84 nM.
On to `CC[C@H]1OC(=O)[C@H](C)[C@@H](O[C@H]2C[C@@](C)(OC)[C@@H](O)[C@H](C)O2)[C@H](C)[C@@H](O[C@@H]2O[C@H](C)C[C@H](N(C)C)[C@H]2O)[C@](C)(O)C[C@@H](C)C(=O)[C@H](C)[C@@H](O)[C@]1(C)O` [ERYTHROMYCIN], for which the Papp A→B at 1.5 h, 10 µM in data set [9] is 0.58 ×10⁻⁶ cm/s.
